Measurements from ChEMBL document CHEMBL3046303, “Nematotoxic phenolic compounds from Melia azedarach against Meloidogyne incognita” (J Agric Food Chem, 2012).
Values after ≈ are worked out from the molar mass of the structure shown. Active and inactive are the calls of the source. The rule behind the calls is not given here.

Columns and labels:
Type in all cases: functional, organism-based
Meloidogyne incognita [1] = test: Nematotoxic activity against Meloidogyne incognita (root-knot nematode)
Method in brief: (§1)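 Freshly hatched J2 (24 h old), extracted from tomato roots, were exposed to test solutions at 25 J2 per well. Plates were kept in the dark at 28 °C with water and solvent-carrier controls. Nematodes were scored under an inverted microscope (40×) as motile or paralyzed. Paralysis was corrected for the water control by the Schneider-Orelli formula. EC50 came from log-logistic regression. Experiments were run twice.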

Meloidogyne incognita [2] = test: Nematotoxic activity against freshly hatched Meloidogyne incognita J2 (root-knot nematode) isolated from tomato roots assessed as induction of nematode paralysis measured 24 hr after immersion in compound test solutions
Method in brief: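 Freshly hatched (24 h) J2 extracted from tomato roots; 25 J2 per well in 96-well plates, kept in the dark at 28 °C. Motile or paralyzed J2 were scored under an inverted microscope at 40×. Paralysis was corrected for the water control (Schneider-Orelli). EC50 was fitted by log-logistic regression on the mean of five replicates; experiments were run twice.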

Meloidogyne incognita [3] = test: Nematotoxic activity against freshly hatched Meloidogyne incognita J2 (root-knot nematode) isolated from tomato roots assessed as induction of nematode paralysis at 1000 ug/mL measured 24 hr after immersion in compound test solutions; method in brief: as §1
Meloidogyne incognita [4] = test: Nematotoxic activity against freshly hatched Meloidogyne incognita J2 (root-knot nematode) isolated from tomato roots assessed as induction of microscopic damages in nematode body measured 24 hr after immersion in compound test solutions

Row | SMILES | EC50 (Meloidogyne incognita [2]) [µg/mL] | further results
1 | O=Cc1ccc(CO)o1 [AES-103] | – | EC50 (Meloidogyne incognita [1]): 8.5 µg/mL (≈ 0.0674 mM)
2 | O=C(O)CC(O)C(=O)O (stereo not given) [MALIC ACID] | > 1000 | –
3 | Oc1cc(O)c2c(c1)O[C@@H](c1ccc(O)c(O)c1)[C@@H](O)C2 [(+)-EPICATECHIN] | > 1000 | –
4 | O=C(O)/C=C/c1ccc(O)c(O)c1 [CAFFEIC ACID] | > 1000 | Activity (Meloidogyne incognita [3]): inactive
5 | O=C(O)c1cc(O)c(O)c(O)c1 [GALLIC ACID] | > 1000 | –
6 | O=C(O)c1ccc2ccccc2c1 [BETA-NAPHTOIC ACID] | > 1000 | –
7 | O=C(O)c1ccccc1 [BENZOIC ACID] | 501 (≈ 4.1 mM) | –
8 | Oc1cc(O)c2c(c1)OC(c1ccc(O)c(O)c1)C(O)C2 (stereo not given) [CATECHIN] | > 1000 | –
9 | CCCCCC(=O)O [HEXANOATE] | – | EC50 (Meloidogyne incognita [1]): 38.3 µg/mL (≈ 0.33 mM)
10 | O=C(O)/C=C/c1ccc(O)cc1 [COUMARIC ACID] | 840 (≈ 5.12 mM) | –
11 | C[C@@H]1O[C@@H](OC[C@H]2O[C@@H](Oc3c(-c4ccc(O)c(O)c4)oc4cc(O)cc(O)c4c3=O)[C@H](O)[C@@H](O)[C@@H]2O)[C@H](O)[C@H](O)[C@H]1O [RUTIN] | > 1000 | –
12 | COc1cc(/C=C/C(=O)O)ccc1O [FERULATE] | > 1000 | –
13 | O=C(O)c1ccccc1O [SALICYLIC ACID] | 379 (≈ 2.74 mM) | Activity (Meloidogyne incognita [3]): Active; LC50 (Meloidogyne incognita [1]): 46 µg/mL (≈ 0.333 mM)
14 | O=Cc1ccco1 [FURFURAL] | – | EC50 (Meloidogyne incognita [1]): 41.1 µg/mL (≈ 0.428 mM); Activity (Meloidogyne incognita [4]): Active
15 | O=C(O)c1cccnc1 [NIACIN] | 1730 (≈ 14.1 mM) | –
16 | Cc1ccc(C=O)o1 [5-METHYLFURFURAL] | – | EC50 (Meloidogyne incognita [1]): 45.7 µg/mL (≈ 0.415 mM)
17 | O=C(/C=C/c1ccc(O)c(O)c1)O[C@@H]1C[C@](O)(C(=O)O)C[C@@H](O)[C@H]1O [CHLOROGENIC ACID] | > 1000 | –
18 | O=C(O)c1ccc(O)c(O)c1 [PROTOCATECHUIC ACID] | > 1000 | –
19 | CCCCCCCCCCCCCCCC(=O)O [PALMITIC ACID] | – | EC50 (Meloidogyne incognita [1]): 38.3 µg/mL (≈ 0.149 mM)
20 | O=C(O)c1ccc(O)cc1 [PARABEN] | 871 (≈ 6.31 mM) | –
21 | COc1cc(C(=O)O)ccc1O [VANILLIC ACID] | > 1000 | –
